Screening results deposited in PubChem by The Scripps Research Institute Molecular Screening Center.
PRMT1 inh: inhibitors of human PRMT1; recombinant PRMT1, activity-based probe fluorescence polarization; AID 652257; hit rate 1.3% among 370,000; inhibition, % at 2.79 µM;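 active = inhibition above about 21% made by adding two undisclosed values, limit read from the data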
HTRA1 inhibitor: inhibitors of human serine peptidase HTRA1. Q92743. AID 504803. hit rate 0.5% among 340,000. inhibition, % at 5.96 µM. recombinant HTRA1, FP-rhodamine activity-based probe, fluorescence polarization; in the data active = inhibition above about 36%;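 also: 0% = enzyme with DMSO and 100% = wells lacking enzyme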
DAGLB inhibitor: diacylglycerol lipase beta (human) inhibition; HEK293T DAGLB membrane lysate, EnzChek fluorogenic substrate; inhibition, % at 5.17 µM; hit rate 0.059% among 340,000; Q8NCG7; in the data active = inhibition above about 34%;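 also: 0% = enzyme with vehicle and 100% = wells lacking enzyme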
Target sequence (Q8NCG7 whole entry, looked up): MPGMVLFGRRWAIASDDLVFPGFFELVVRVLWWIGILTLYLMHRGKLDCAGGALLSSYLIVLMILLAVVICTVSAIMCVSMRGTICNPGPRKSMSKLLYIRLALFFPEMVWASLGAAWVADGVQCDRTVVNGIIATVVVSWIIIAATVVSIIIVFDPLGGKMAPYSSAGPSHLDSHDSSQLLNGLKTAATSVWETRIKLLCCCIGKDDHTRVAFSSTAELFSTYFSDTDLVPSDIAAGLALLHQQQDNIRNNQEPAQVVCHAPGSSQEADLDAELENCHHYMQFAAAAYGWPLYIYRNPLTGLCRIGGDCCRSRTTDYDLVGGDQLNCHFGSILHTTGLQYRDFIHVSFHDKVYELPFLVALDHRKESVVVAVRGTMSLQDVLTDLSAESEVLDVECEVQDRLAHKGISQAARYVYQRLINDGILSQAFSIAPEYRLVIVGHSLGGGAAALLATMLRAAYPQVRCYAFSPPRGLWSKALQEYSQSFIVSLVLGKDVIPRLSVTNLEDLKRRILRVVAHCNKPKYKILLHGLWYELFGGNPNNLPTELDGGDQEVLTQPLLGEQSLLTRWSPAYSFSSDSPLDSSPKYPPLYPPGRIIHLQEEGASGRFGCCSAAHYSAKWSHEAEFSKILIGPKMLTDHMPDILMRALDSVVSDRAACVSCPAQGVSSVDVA
mABHD4 FP: inhibits mouse alpha/beta hydrolase domain 4; Q8VD66; purified mABHD4, FP-Rh probe fluorescence polarization; inhibition, % at 8.92 µM; hit rate 0.54% among 370,000; AID 720543;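 active = inhibition exceeding the mean over every tested compound plus 3 SD, cut at about 30% in these data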;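 also: 0% = plate median of compound wells and 100% = S159A mutant with DMSO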
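assay system = mABHD4 protein | compound dosing = single nominal dose of 8.92 µM, 0.89% DMSO final | read-out basis = percent inhibition of probe binding, normalized to plate controls | schedule = Enzyme–compound pre-incubation 45 min, then probe 60 min, both 25 °C | detection = fluorescence polarization, excitation 525 nm, emission 598 nm, BODIPY TMR filters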
rCAG binder: r(CAG) repeat RNA binding; TO-PRO-1 dye displacement fluorescence; inhibition, % at 3 µM; hit rate 1.3% among 370,000; AID 651821;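 active = inhibition above the plate cutoff, the mean of all test compounds on that plate plus 3 SD, cut at about 35% in these data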;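 also: 0% = DMSO alone and 100% = 100 µM mitoxantrone as full dye displacement; higher means more dye released from RNA so lower well fluorescence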
LEDGF integ inh: blocks HIV-1 LEDGF/p75-dependent DNA integration. TR-FRET IN-LEDGF/p75 DNA integration, Eu/Cy5. inhibition, % at 3.7 µM. hit rate 0.64% among 370,000;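 active = inhibition above the screen-wide mean plus 3 SD, cut at about 13% in these data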;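 also: signal is the Cy5 over europium emission ratio at 671 and 618 nm; 0% = plate median of compound wells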
rCAG bind conf: r(CAG) RNA repeat binding, confirmation. shares compounds with rCAG binder. TO-PRO-1 dye displacement fluorescence. inhibition, % at 3 µM. hit rate 70% among 4,300. AID 652065;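 active = inhibition above a per-plate cutoff, the mean inhibition of sample wells plus 3 SD, cut at about 35% in these data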;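 also: loss of TO-PRO-1 fluorescence as compound displaces dye from 1x1 AA loop RNA; 0% = DMSO only wells and 100% = 100 µM mitoxantrone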
DNA CAG counter: disrupts DNA CAG TO-PRO-1 complex, flagging rCAG hits; AID 652068; shares compounds with rCAG binder; inhibition, % at 3 µM; hit rate 94% among 4,300; d(CAG) DNA oligo TO-PRO-1 dye displacement, fluorescence;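 active = inhibition above its plate's cutoff, the mean test-well inhibition plus 3 SD, cut at about 4.8% in these data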;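 also: 0% = DNA dye mix with DMSO and 100% = 100 µM mitoxantrone; hits displace the dye from DNA and so lower well fluorescence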
DNA CAG DR: disrupts DNA CAG TO-PRO-1 complex in dose response. hit rate 20% among 250. IC50, µM. shares compounds with rCAG binder. DNA CAG/GTC duplex TO-PRO-1 dye displacement fluorescence; in the data active = IC50 below about 10 µM
* = called active by the depositor; x = no result shown. Hits are enriched below; roughly 3.2% of the tested compounds scored in any of these assays.

SMILES | PRMT1 inh | HTRA1 inhibitor | DAGLB inhibitor | mABHD4 FP | rCAG binder | LEDGF integ inh | rCAG bind conf | DNA CAG counter | others
Cc1cc(C(F)(F)F)nn1CC(=O)NCc1ccco1 | 0.1 | 1.9 | -1.1 | 0.6 | 3.4 | 4.5 | x | x
Cc1cccc(CN2CCN(C3CN(Cc4cn(Cc5ccccc5)nn4)S(=O)(=O)C3)CC2)c1 (stereo unspecified) | -8.4 | x | x | -7.2 | -1.4 | 6.5 | x | x
CCCCc1ccc(NC(=O)CSCc2cc(=O)[nH][nH]2)cc1 | 1.6 | 12.7 | 14.5 | 9.8 | 42.4* | 7.8 | 14.6 | 4.5*
Cc1ccc(-c2[nH]c(-c3ccc(C(=O)O)cc3)nc2-c2ccccc2)cc1 | -4.4 | -15.3 | 5.3 | 10.9 | 70.0* | 1.3 | 58.3* | 18.4*
Cc1ccc(C)c(OCC(=O)N(C)CC(=O)Nc2ccc(Cl)c(C(F)(F)F)c2)c1 | -3.1 | -50.8 | -3.8 | -43.2 | 6.3 | 4.9 | x | x
Cc1ccc(S(=O)(=O)/N=C2\C=C(NS(=O)(=O)c3ccccc3)C(=O)c3ccccc32)cc1 | -1.4 | -2.2 | 15.4 | 26.5 | 39.5* | 16.0* | 83.6* | 51.2*
Cc1noc(NS(=O)(=O)c2ccc(NC(=O)c3cc4ccccc4o3)cc2)c1C | 7.2 | -6.3 | 1.2 | -2.3 | 25.0 | -5.5 | x | x
Cc1ccc(CCNC(=O)CCn2c(=O)c3cccn3c3ccc(F)cc32)cc1 | 2.9 | -12.3 | -1.1 | -10.2 | -3.7 | -4.6 | x | x
CCc1nnc(NS(=O)(=O)c2ccc(N/C=C/C(=O)c3ccc(C)cc3)cc2)s1 | -0.2 | -14.1 | 8.3 | 23.3 | 49.5* | 2.2 | 72.5* | 34.3* | DNA CAG DR=9.65*
CC(C)(C#N)NC(=O)c1ccco1 | 0.3 | 4.1 | 1.1 | 5.2 | -2.4 | 2.1 | x | x
O=C(C(c1ccccc1)c1ccccc1)N1CCN(Cc2ccccn2)CC1 | 6.2 | -5.7 | -0.5 | 3.4 | -1.6 | 2.0 | x | x
CC(=O)N1CCc2c(sc(NC(=O)CCS(=O)(=O)c3ccccc3)c2C(N)=O)C1 | -3.4 | 6.4 | 1.1 | -0.6 | 0.5 | -0.9 | x | x
O=C(NNC(=O)c1cc2ccccc2cc1O)Nc1ccccc1F | 3.0 | 21.9 | 1.1 | 17.6 | 40.6* | 0.5 | 21.6 | 7.2*
O=C(O)c1ccc(-c2nc(-c3ccccc3)c(-c3cccs3)[nH]2)cc1 | -0.1 | -1.7 | 0.4 | 0.0 | 2.6 | -2.6 | x | x
COc1cccc(-c2csc(NC(=O)Nc3ccccc3)n2)c1 | 10.1 | -44.1 | -2.7 | -107.6 | 54.2* | 5.9 | 28.9 | 24.9*
CCOC1=C/C(=C/c2c(N)n3nc(-c4ccccc4)sc3nc2=O)C=CC1=O | 3.3 | x | x | -33.3 | 48.7* | 4.2 | 58.8* | 24.7*
O=S(=O)(Nc1nc2ccc(S(=O)(=O)N3CCCC3)cc2s1)c1ccc(F)cc1 | 8.3 | -27.0 | 3.8 | -12.8 | 68.5* | 1.8 | 52.4* | 20.3*
CCCC(=O)Nc1ccc(OCC(O)CNC(C)C)c(C(C)=O)c1 (stereo unspecified) | -6.5 | 2.7 | 2.4 | 3.4 | 0.4 | 3.6 | x | x
N#C/C(=C(/O)CN1CCN(c2ccccc2F)CC1)c1nc(-c2ccccc2)cs1 | -3.1 | -2.1 | 13.4 | 6.9 | 58.2* | 0.8 | 49.5* | 16.2*
Cc1ccc([N+](=O)[O-])cc1N(CC(=O)Nc1ccc(S(=O)(=O)Nc2cccc(C(F)(F)F)c2)cc1)S(C)(=O)=O | -0.5 | -113.2 | 2.7 | -227.7 | 57.5* | 1.1 | 56.1* | 17.6*
C[C@H](CO)N1C[C@H](C)[C@@H](CN(C)C(=O)Nc2ccc(F)cc2)OCc2cn(nn2)CCCC1=O | 3.4 | x | x | 2.8 | -0.9 | -0.6 | x | x
CCCc1cc(=O)[nH]c(SCCOc2ccc(Cl)cc2)n1 | 1.0 | 9.9 | -8.5 | 2.6 | -1.4 | -0.9 | x | x
CC(C)n1c(O)c(N=Nc2ccc(Cl)c(C(=O)O)c2)c2ccccc21 | -0.8 | 0.2 | 12.7 | 22.0 | 38.1* | 0.5 | 35.8* | 9.0*
CCN(CC)S(=O)(=O)c1ccc2oc(SCC(=O)Nc3cc(C)on3)nc2c1 | 3.2 | -1.4 | -0.6 | -3.2 | -0.5 | -1.8 | x | x
COc1ccccc1CNC(=O)C1(C)CCCCN1C (stereo unspecified) | -3.0 | x | x | -7.9 | -0.6 | 3.2 | x | x
SMILES | PRMT1 inh | HTRA1 inhibitor | DAGLB inhibitor | mABHD4 FP | rCAG binder | LEDGF integ inh | rCAG bind conf | DNA CAG counter | others
NC(=O)N/N=C/c1cccc(OCc2ccc(F)cc2)c1 | -1.9 | -0.1 | -0.7 | -2.3 | -0.3 | 0.4 | x | x
COc1ccc(CN2C(=O)C(CC(=O)NCCc3ccccn3)CC(C(=O)N(C)C)=C2C)cc1 (stereo unspecified) | -2.9 | -1.9 | 0.7 | -1.0 | 4.0 | 2.5 | x | x
O=S(=O)(Nc1ccc(S(=O)(=O)Nc2cccc3ccccc23)cc1)c1ccccc1 | 2.4 | -22.6 | 1.9 | -13.3 | 35.0* | 2.9 | 24.5 | 5.5*
O=S(=O)(Nc1cccc(-n2cnnn2)c1)c1cc(Br)ccc1Br | 1.3 | 2.8 | 6.8 | -1.6 | 36.1* | -1.1 | 20.7 | 4.9*
COc1ccc(NC(=O)Nc2ccc3c(c2)C(=O)N([C@H](C)CO)C[C@H](C)[C@H](CN(C)Cc2ccc(C(=O)O)cc2)OCCCC[C@@H](C)O3)cc1 | -6.2 | -0.5 | 2.7 | 3.7 | 36.9* | 2.4 | 41.5* | 10.4*
COc1ccccc1OCCOc1ccc(/C=C2\C(=N)N3N=C(S(C)(=O)=O)SC3=NC2=O)cc1 | 4.0 | -33.8 | 10.4 | -3.4 | 32.3 | -2.8 | x | x
CCN(CC)C(=O)CSc1nc2c(sc(=S)n2CC)c(=O)n1-c1ccccc1 | -1.9 | -2.5 | 0.3 | -2.2 | -4.5 | 0.3 | x | x
COc1ccccc1/C=C/C1=NC(=C\C=C/c2ccccc2)/C(=O)O1 | 0.2 | -21.9 | 10.8 | 7.9 | 46.0* | 2.2 | 32.9 | 13.9*
